The campaign covered roughly 310,000 compounds. About 1,100 (0.35%) were called active.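 The calls were made as follows: active = fluorescence ratio B-score, a plate-corrected score, at least three library SD, with initial intensity B-score within 5 SD; inactive = the rest.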 The entries come from a sample that favours actives as a whole.

Potassium voltage-gated channel subfamily KQT member 1 (Homo sapiens), sequence (P51787 whole entry, looked up): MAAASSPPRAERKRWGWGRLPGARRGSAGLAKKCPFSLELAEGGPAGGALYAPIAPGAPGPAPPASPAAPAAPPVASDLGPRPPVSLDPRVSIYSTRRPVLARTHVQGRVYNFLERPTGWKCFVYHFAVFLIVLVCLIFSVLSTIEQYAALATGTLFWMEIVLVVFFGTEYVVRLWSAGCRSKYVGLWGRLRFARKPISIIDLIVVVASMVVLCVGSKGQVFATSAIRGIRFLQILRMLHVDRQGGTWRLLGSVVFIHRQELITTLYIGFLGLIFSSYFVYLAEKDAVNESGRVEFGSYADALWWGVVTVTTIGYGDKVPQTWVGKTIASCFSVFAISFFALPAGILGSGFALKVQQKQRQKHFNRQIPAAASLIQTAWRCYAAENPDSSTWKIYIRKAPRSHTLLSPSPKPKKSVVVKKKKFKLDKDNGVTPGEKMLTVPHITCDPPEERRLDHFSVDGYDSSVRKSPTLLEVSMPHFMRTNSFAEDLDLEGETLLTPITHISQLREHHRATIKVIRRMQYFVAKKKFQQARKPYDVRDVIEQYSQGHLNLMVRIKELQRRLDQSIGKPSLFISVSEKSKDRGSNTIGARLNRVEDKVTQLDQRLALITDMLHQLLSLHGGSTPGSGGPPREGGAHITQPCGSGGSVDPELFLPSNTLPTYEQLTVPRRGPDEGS

The assay has as its target Potassium voltage-gated channel subfamily KQT member 1 (Homo sapiens) (UniProt P51787). In words: human KCNQ1 current enhancers – cell-based, thallium flux, high-throughput, primary screen (AID 2648). Conditions: CHO-K1 KCNQ1, thallium flux FluxOR fluorescence, at 10 µM; active compounds read high. The essentials: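 Doses: Single concentration per compound, DMSO matched to controls | Test system: KCNQ1-transfected CHO-K1 cells | Timing: 90 min dye loading and 20 min compound exposure, both at room temperature | Measured by: Kinetic FluxOR thallium fluorescence, 10-s 1-Hz baseline, 110-s post-stimulus read | Medium: Assay buffer with matched DMSO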
With `O=C1/C(=C\Nc2ccccc2)CCN1c1ncccn1`, the B-score result was “inactive”.

Take `CCC1(C)Cc2c(sc3[nH]c(=S)n(Cc4ccccc4)c(=O)c23)CO1` (stereo not drawn): the B-score was 57 (active). In the case of `CCOC(=O)CN(C(=O)COc1nc(-c2ccccc2)cc(C)c1C#N)c1ccc(F)cc1`, the B-score entry was “inactive”. With `CCN(CC)CCn1c(=S)[nH]c2ncccc2c1=O`, the B-score result was “inactive”. `O=[N+]([O-])c1ccccc1S(=O)(=O)Nc1cccc2cccnc12`: the B-score entry was “inactive”. Regarding `CN1CCN(S(=O)(=O)c2ccc(NC(=S)NC(=O)C3CC3)cc2)CC1`, the B-score result is “inactive”. With `Cc1cccc(NC(=O)c2cccnc2Cl)n1`, the B-score result was “inactive”. Regarding `CCCCn1c(N)c(N(CCC(C)C)C(=O)CC2OC(=O)c3ccccc32)c(=O)[nH]c1=O` (stereo not drawn), the B-score entry was “inactive”. For `COc1cc(NS(=O)(=O)c2ccc3ccccc3c2)c2ncccc2c1`, the B-score is 14 (active).

On to `Cc1cccc(C(=O)NCCCN(C)CCCNC(=O)c2cccc(C)c2)c1`, for which the B-score result is “inactive”.

Take `CCN(CC)S(=O)(=O)c1ccc(NC(=O)c2cccnc2Cl)c(NC(=O)c2cccnc2Cl)c1`: the B-score was 13 (active).

Regarding `O=C(N1CCOCC1)N1CCOCC1`, the B-score result is “inactive”.

On to `CC(C)(C)C1CCc2c(sc3nc(SCC(N)=O)nc(N)c23)C1` (stereo not drawn), for which the B-score result was “inactive”. Turning to `COCCNC(=O)CCCN1C(=O)c2ccccc2Sc2ncccc21`, the B-score result is “inactive”. With `Cc1cccc2sc(N(CCCN(C)C)C(=O)CCS(=O)(=O)c3ccccc3)nc12` the figure was 30 (active). As for `Cc1cc(=O)oc2c(C)c(OCC(=O)NCCN3CCOCC3)ccc12`, the B-score result is “inactive”. For `CC1CCN(C(=O)c2ccc(S(=O)(=O)Cc3cc(F)ccc3F)c([N+](=O)[O-])c2)CC1` the value was “inactive”.

As to `O=c1[nH]cnc2c1c(-c1ccccc1)cn2-c1ccc(F)cc1`, the B-score entry was “inactive”. Consider `COCCNC(=O)CSc1nc2sccc2c(=O)n1-c1ccccc1`, for which the B-score entry is “inactive”. For `COc1ccc(-n2c(-c3ccc(OC)c(OC)c3)n[nH]c2=S)cc1` the value was “inactive”; for `Nc1ccc(N=Nc2ccccc2Cl)c(N)n1`, “inactive”; for `CCCc1noc2c1/C(=N\O)CCC2`, “inactive”. For the compound `CC1CCN(S(=O)(=O)c2ccc3c(ccn3CC(=O)O)c2)CC1`, the B-score result is “inactive”.

The record behind these values is PubChem BioAssay AID2648 (Johns Hopkins Ion Channel Center, 2010).
